In brackets after ≈: the same amount, converted by molar mass. Activity calls are given as the source filed them. The calls are words filed in the database; no cut-off is given here. Starred links: 1 amine or outer side, 2 acyl side, 3 side chain; linkers in the order of their positions; H or OH if unused. Positions of bridges follow the written chain, without caps; N, C: chain ends. Non-standard residues stand in square brackets, D forms with d. Residues, ends and D or L forms follow the SMILES beside them. *: point of attachment. pTerphenylCO(4''-OnC5H11) = CCCCCOc1ccc(-c2ccc(-c3ccc(C(=O)*)cc3)cc2)cc1; Orn(4R-OH,5R-OH) = O=C([C@H](C[C@@H](O)[C@@H](O)N[*:3])N[*:1])[*:2]; hTyr(3S-OH,4S-OH) = N[C@H](C(=O)O)[C@H](O)[C@@H](O)c1ccc(O)cc1; Pro(3S-OH,4S-Me) = C[C@H]1CN[C@H](C(=O)O)[C@H]1O; Hyp = O=C(O)[C@@H]1C[C@@H](O)CN1
What was measured:
Nakaseomyces glabratus [1] = test: Antifungal activity against Candida glabrata 570 assessed as complete growth inhibition after 24 hrs by CLSI end point method; assay type: functional; details: Nakaseomyces glabratus, 570, 24 h
Summary of the method: (§1)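 Two end points were read against the drug-free control well: partial growth inhibition (the CLSI end point) and complete inhibition. Run in duplicate on four separate occasions; the value is the mean. Drug stock was made in DMSO and diluted in 0.9% NaCl.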

Nakaseomyces glabratus [2] = test: Antifungal activity against Candida glabrata 32930 infected in neutropenic ICR/Swiss mouse candidiasis model assessed as dose required to maintain […] of 1.83 +/- 0.54 log10CFU per kidney administered intraperitoneally every 24 hrs up to 4 days measured per 24 hrs; assay type: functional
Candida albicans [3] = test: Antifungal activity against Candida albicans 98-210 infected in neutropenic ICR/Swiss mouse candidiasis model assessed as dose required for 1-log10 reduction in […] per kidney administered intraperitoneally every 24 hrs up to 4 days measured per 24 hrs; assay type: functional
Summary of the method: (§2)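 Neutropenic mice (cyclophosphamide sc on days −4, −1 and +2) were infected iv 2 h before therapy. Five total doses from 0.078 to 20 mg/kg/24 h were given ip q24h for 4 days, three mice per regimen. Kidney CFU were measured at the end of therapy. Static and 1-log-kill doses were derived from a Hill sigmoid dose-effect fit.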

Nakaseomyces glabratus [4] = test: Antifungal activity against Candida glabrata 5376 infected in neutropenic ICR/Swiss mouse candidiasis model assessed as reduction of […] in kidney at 5 mg/kg, ip administered 2 hrs postinfection as single dose measured after 96 hrs post dosing by time-kill assay; assay type: functional, organism-based; set-up: dose 5 mg/kg
Summary of the method: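 Neutropenic mice were infected i.v. and 2 h later given a single i.p. dose (1.25, 5 or 20 mg/kg). Groups of three treated and three control mice were killed at intervals over 96 h, and kidney CFU were counted on SDA (limit 100 CFU/ml). The post-antifungal effect is t − c: the time for a 1 log10 CFU/kidney increase once serum levels fall below the MIC in treated mice, minus the same time in controls.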

[5] = Steady state AUC in human at 100 mg/day; assay type: ADME, organism-based; details: in vivo
Nakaseomyces glabratus [6] = test: Antifungal activity against Candida glabrata 570 infected in neutropenic ICR/Swiss mouse candidiasis model assessed as dose required to maintain […] of 1.83 +/- 0.54 log10CFU per kidney administered intraperitoneally every 24 hrs up to 4 days measured per 24 hrs; assay type: functional
Candida albicans [7] = test: Antifungal activity against Candida albicans 98-210 infected in neutropenic ICR/Swiss mouse candidiasis model assessed as dose required to maintain […] of 3.81 +/- 0.33 log10CFU per kidney administered intraperitoneally every 24 hrs up to 4 days measured per 24 hrs; assay type: functional; summary of the method: as §2
Nakaseomyces glabratus [8] = test: Antifungal activity against Candida glabrata 5376 infected in neutropenic ICR/Swiss mouse candidiasis model assessed as dose required to maintain […] of 3.71 +/- 0.21 log10CFU per kidney administered intraperitoneally every 16 hrs up to 4 days measured per 96 hrs
Nakaseomyces glabratus [9] = test: Antifungal activity against Candida glabrata 34341 assessed as complete growth inhibition after 24 hrs by CLSI end point method; assay type: functional; details: Nakaseomyces glabratus, 34341, 24 h; summary of the method: as §1
Candida albicans [10] = test: Antifungal activity against Candida albicans K-1 assessed as partial growth inhibition after 24 hrs by CLSI end point method; assay type: functional; details: K-1, 24 h
Summary of the method: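 CLSI M27-A2 broth dilution. Two end points read against the drug-free control well: partial inhibition (CLSI end point) and complete inhibition. Run in duplicate on four separate occasions; value is the mean. Drug stock in DMSO, diluted in 0.9% NaCl.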

Nakaseomyces glabratus [11] = test: Antifungal activity against Candida glabrata 35315 assessed as complete growth inhibition after 24 hrs by CLSI end point method; assay type: functional; details: Nakaseomyces glabratus, 35315, 24 h; summary of the method: as §1
Candida albicans [12] = test: Antifungal activity against Candida albicans K-1 infected in neutropenic ICR/Swiss mouse candidiasis model assessed as […] burden per kidney administered intraperitoneally every 24 hrs up to 4 days measured per 96 hrs; assay type: functional; details: K-1, Kidney, ip
Summary of the method: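 Neutropenic mice were infected iv with C. albicans K-1 2 h before therapy. Total doses of 1.25, 5, 20, 80 and 320 mg/kg/96 h were split into 1, 2, 4 or 6 ip doses (q96h, q48h, q24h, q16h), three mice per regimen. Effect is the log10 CFU/kidney relative to untreated controls at 96 h. Static and 1-log doses were taken from a Hill model fit.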

Nakaseomyces glabratus [13] = test: Antifungal activity against Candida glabrata after 24 hrs by broth microdilution method; assay type: functional; summary of the method: as §1
Candida albicans [14] = test: Antifungal activity against Candida albicans K-1 infected in neutropenic ICR/Swiss mouse candidiasis model assessed as reduction of […] in kidney at 1.25 mg/kg, ip administered 2 hrs postinfection as single dose measured after 96 hrs post dosing by time-kill assay; assay type: functional, organism-based; set-up: dose 1.25 mg/kg
Summary of the method: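 Neutropenic mice given a single ip dose (1.25, 5 or 20 mg/kg) 2 h after tail-vein infection. Kidneys from 3 mice per time point collected nine times over 96 h. Homogenates serially diluted 1:10 and plated on SDA, 24 h at 35°C. Detection limit 100 CFU/ml.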

CCCCCOc1ccc(-c2ccc(-c3ccc(C(=O)N[C@H]4C[C@@H](O)[C@@H](O)NC(=O)[C@@H]5[C@@H](O)[C@@H](C)CN5C(=O)[C@H]([C@@H](C)O)NC(=O)[C@H]([C@H](O)[C@@H](O)c5ccc(O)cc5)NC(=O)[C@@H]5C[C@@H](O)CN5C(=O)[C@H]([C@@H](C)O)NC4=O)cc3)cc2)cc1 [ANIDULAFUNGIN] ({pTerphenylCO(4''-OnC5H11)}-[Orn(4R-OH,5R-OH)]T[Hyp][hTyr(3S-OH,4S-OH)]T[Pro(3S-OH,4S-Me)]; lactam 1-C)
MIC (Nakaseomyces glabratus [1]): 0.12 µg/mL (≈ 0.105 µM) | Activity (Nakaseomyces glabratus [2]): 1.58 mg/kg | Activity (Candida albicans [3]): 13 mg/kg | Activity (Nakaseomyces glabratus [4]): Active | AUC [5]: 112 µg·h/mL | Activity (Nakaseomyces glabratus [6]): 1.97 mg/kg | Activity (Candida albicans [7]): 3.37 mg/kg | Activity (Nakaseomyces glabratus [8]): 30 mg/kg | MIC (Nakaseomyces glabratus [9]): 1 µg/mL (≈ 0.877 µM) | MIC (Candida albicans [10]): 0.015 µg/mL (≈ 0.0132 µM) | MIC (Nakaseomyces glabratus [11]): 1 µg/mL (≈ 0.877 µM) | ED50 (Candida albicans [12]): 3.5 mg/kg | MIC90 (Nakaseomyces glabratus [13]): 0.12 µg/mL (≈ 0.105 µM) | Activity (Candida albicans [14]): Active
